In paper PMC3230563 (International Journal of Nanomedicine, 2011):

Key:
[1] = In vivo pharmacokinetics in rats; set-up: species or system Male Wistar rats; settings: for half-life: T1/2, rat; for Tmax: Tmax average
How it was run: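 Fasted (12 h) male Wistar rats under 0.5% isoflurane received 200 μg/kg in isotonic solution by tail-vein bolus (n = 4). Serial intracardiac blood went into 0.109 M citrate from 2 min to 24 h, and plasma was stored at −20°C. Concentration came from an anti-Xa chromogenic calibration curve, with over-range samples diluted in human normal plasma. Noncompartmental PK used trapezoidal AUC; bioavailability was the dose-corrected oral/IV AUC ratio.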

[2] = tested on: rat; settings: oral, no reference given; cited from earlier work
[3] = male, Wistar, rat, plasma, iv, 200 ug/kg
[4] = male, Wistar, rat, plasma, iv, 200 ug/kg, IV bolus
[5] = male, Wistar, rat, plasma, po, 5 mg/kg
[6] = male, Wistar, rat, plasma, po, 5 mg/kg, 5 mg/kg Fp
[7] = male, Wistar, rat, plasma, sc, 200 ug/kg
[8] = rat, IV bolus, 200 μg/kg, listed as IV Fp solution

## CO[C@H]1O[C@H](COS(=O)(=O)O)[C@@H](O[C@@H]2O[C@@H](C(=O)O)[C@@H](O[C@H]3O[C@H](COS(=O)(=O)O)[C@@H](O[C@@H]4O[C@H](C(=O)O)[C@@H](O[C@H]5O[C@H](COS(=O)(=O)O)[C@@H](O)[C@H](O)[C@H]5NS(=O)(=O)O)[C@H](O)[C@H]4O)[C@H](OS(=O)(=O)O)[C@H]3NS(=O)(=O)O)[C@H](O)[C@H]2OS(=O)(=O)O)[C@H](O)[C@H]1NS(=O)(=O)O [Fp, fondaparinux]
[1]; [3]
  AUC(0-inf): 2300 ng·h/mL
  Cmax: 1420 ± 120 ng/mL
[1]; male, Wistar, rat, plasma, iv, 200 ug/kg, Absolute bioavailability, IV bolus, 200 μg/kg (reference)
  bioavailability: 100%
[1]; male, Wistar, rat, plasma, iv, 200 ug/kg, MRT, IV bolus
  MRT: 1.17 h
[1]; [4]
  half-life: 1.8 h
  Tmax: 0.0333 h
[1]; [5]
  AUC(0-inf): 812 ng·h/mL
  Cmax: 60 ± 20 ng/mL
[1]; male, Wistar, rat, plasma, po, 5 mg/kg, MRT, 5 mg/kg Fp
  MRT: 1.36 h
[1]; [6]
  half-life: 0.862 ± 0.607 h
  Tmax: 2 h
[1]; [7]
  AUC(0-inf): 2570 ng·h/mL
  Cmax: 836 ± 190 ng/mL
  half-life: 1.47 ± 1.4 h
  Tmax: ≤ 1 h
[1]; male, Wistar, rat, plasma, sc, 200 ug/kg, MRT
  MRT: 3.87 h
[1]; oral Fp solution alone, 0.5, 2 mg/kg, limit of quantification 0.01 μg/mL
  anti-Xa level in rat plasma: below the limit of quantification
[1]; rat, IV bolus, 200 μg/kg
  Clearance: 490.52 ± 14.74 µL/min
[1]; [8]
  MRT: 1.8028 ± 0.4345 h
  T1/2: 1.175 ± 0.2938 h
[1]; rat, SC, 200 μg/kg
  Clearance: 493.89 ± 5.478 µL/min
[1]; rat, SC, 200 μg/kg, dose corrected AUC versus IV, listed as SC Fp solution
  Absolute bioavailability: 115.84 ± 17.92 (4) %
[1]; rat, SC, 200 μg/kg, listed as SC Fp solution
  Tmax average: 1 h
[1]; rat, oral, 5 mg/kg Fp
  Clearance: 455.43 ± 14.51 µL/min

## CCCCCCCCCCCCCCCC[N+](C)(C)C [CTAB, hexadecyltrimethyl ammonium bromide]
[2]
  LD50: 410 mg/kg

## CCCCCCCCCCCCCCCCCCN [SA, stearylamine]
[2]
  LD50: 1395 mg/kg
